Published values of several laboratories.
Each line is one published result; the experiments were not run side by side.
Target: Glycogen synthase kinase-3 beta (GSK3B, Homo sapiens, UniProt P49841)

Structure (SMILES) | assay | setting | measurement | value
COc1c2c(cc3c1OCO3)CC[N+](C)=C2 | enzyme activity, inhibitor, ADP detection | 100 µM | inhibition | 24.8%
Cn1cncc1[C@](O)(COc1ccc(C#N)cc1-c1ccc(OC(F)(F)F)cc1)c1ccc(C#N)cc1 | cell-free assay, competition with immobilised ligand | 1 µM | remaining binding | 93%
C#Cc1n[nH]c2c(-c3cn([C@@H](C)c4ccccc4)c(=O)[nH]c3=O)cc(F)cc12 | enzyme activity, inhibitor | 0.1 µM | inhibition | -3.5%
COc1cc2c(cc1-c1cc3cc4ccoc4cc3oc1=O)OCO2 | enzyme activity, inhibitor, ADP detection | 100 µM | inhibition | 26.4%
CC(C)(C)c1cc(C=C(C#N)C#N)cc(Br)c1O | enzyme activity, inhibitor | 0.5 µM | remaining activity | 107%
C#Cc1n[nH]c2c(-c3cn([C@@H](C)c4ccccn4)c(=O)[nH]c3=O)cc(F)cc12 | enzyme activity, inhibitor | 0.1 µM | inhibition | -0.1%
Cc1nn(C)cc1-c1nc2c(N3CCN(Cc4ccc(Cl)cc4)CC3)c(Cl)cnc2[nH]1 | binding, competition with immobilised ligand | 1 µM | remaining binding | 68%
O=c1[nH]c2ccccc2n1C1CCN(Cc2ccc(-c3[nH]c4cc5ncnc5cc4nc3-c3ccccc3)cc2)CC1 | enzyme activity | 0.5 µM | remaining activity | 113%
COc1ncccc1-c1cnn2ccc(N3CCN(C(=O)OC(C)C)CC3)nc12 | binding, competition with immobilised ligand | 1 µM | remaining binding | 62%
Cn1cc(-c2cc(F)cc(N3CCn4c(cc5c4CCCC5)C3=O)c2CO)cc(Nc2ccc(N3CCN(C4COC4)CC3)cn2)c1=O | enzyme activity, inhibitor | 0.1 µM | inhibition | 5%
O=[N+]([O-])c1ccc([As](=O)(O)O)cc1 | enzyme activity, inhibitor, ADP detection | 100 µM | inhibition | 5.2%
Cn1cc(-c2cccc(N3CCc4c(sc5c4CC(C)(C)C5)C3=O)c2CO)cc(Nc2ccncn2)c1=O | enzyme activity, inhibitor | 1 µM | inhibition | -5%
Nc1ncc(-c2nc(N3CCOCC3)nc(N3CCOCC3)n2)c(C(F)F)n1 | binding, competition with immobilised ligand | 10 µM | remaining binding | 74%
